Results from the RNAGym collection of RNA variant scans (doi:10.1038/s41586-018-0170-7).

B1: tRNA (parent)
chain: GUUCCGUUGGCGUAAUGGUAACGCGUCUCCCUCCUAAGGAGAAGACUGCGGGUUCGAGUCCCGUACGGAACG

Variants of: B1
Test: yeast fitness, log relative to wild type (ln ratio); higher = fitter; tRNA-Arg(CCU), competitive growth, 37 C, 1 M NaCl
In short: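 Variants were counted by 125 bp paired-end Illumina sequencing after pools of a combinatorial tRNA-Arg(CCU) library, held on a HIS3 centromeric plasmid in BY4742 lacking the chromosomal gene, grew ~6.5 generations (~26.5 h) in SC-HIS 1M NaCl at 37 °C. Each genotype's fitness is the natural log of its generations relative to the wild type's. Generations were OD-scaled log2 output/input frequencies, inverse-variance weighted over replicates.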

Variant | yeast fitness (ln)
AGUCCUUUGGCGUAAUGGUAACGCGUCUCCCUCCUAAGGAGAAGAUUGCGGGUUCGAGUCCCGUAAGGGUUG [G1A U2G G6U C46U C66A A69G A70U C71U] | -0.227
GGUCCGUUGGCGUAAUGGUAACGCGUUUCCCUCCUAAGGAGACGAUUGCGGGUUCGAGUCCCGUACGGAAUG [U2G C27U A43C C46U C71U] | -0.0621
ACUCCUUUGGCGUAAUGGUAACGCGUCUCCCUCCUAAGGAGAAGAUUGCGGGUUCGAGUCCCGUACGGGAUG [G1A U2C G6U C46U A69G C71U] | -0.0722
GGUCCUUUGGCGUAAUGGUAACGCGUUUCCCUCCUAAGGAGAAGAUUGCGGGUUCGAGUCCCGUAUGGGUUG [U2G G6U C27U C46U C66U A69G A70U C71U] | -0.336
GGUCCGUUGGCGUAAUGGUAACGCGUUUCCCUCCUAAGGAGAAGACUGCGGGUUCGAGUCCCGUAAGGAUUG [U2G C27U C66A A70U C71U] | -0.195
GUUCCGUUGGCGUAAUGGUAACGCGUUUCCCUCCUAAGGAGAAGACUGCGGGUUCGAGUCCCGUACGGAGUG [C27U A70G C71U] | -0.38
AUUCCGUUGGCGUAAUGGUAACGCGUUUCCCUCCUAAGGAGACGAUUGCGGGUUCGAGUCCCGUAUGGAUUG [G1A C27U A43C C46U C66U A70U C71U] | -0.469
GGUCCUUUGGCGUAAUGGUAACGCGUCUCCCUCCUAAGGAGACGACUGCGGGUUCGAGUCCCGUAUGGAGUG [U2G G6U A43C C66U A70G C71U] | -0.397
GUUCCAUUGGCGUAAUGGUAACGCGUUUCCCUCCUAAGGAGAAGAUUGCGGGUUCGAGUCCCGUACGGAGUG [G6A C27U C46U A70G C71U] | -0.206
GUUCCAUUGGCGUAAUGGUAACGCGUUUCCCUCCUAAGGAGACGACUGCGGGUUCGAGUCCCGUAUGGAUCG [G6A C27U A43C C66U A70U] | -0.169
AUUCCUUUGGCGUAAUGGUAACGCGUCUCCCUCCUAAGGAGAAGACUGCGGGUUCGAGUCCCGUAUGGAACG [G1A G6U C66U] | -0.126
GGUCCGUUGGCGUAAUGGUAACGCGUUUCCCUCCUAAGGAGAAGAUUGCGGGUUCGAGUCCCGUAAGGAACG [U2G C27U C46U C66A] | -0.0734
GUUCCUUUGGCGUAAUGGUAACGCGUCUCCCUCCUAAGGAGAAGACUGCGGGUUCGAGUCCCGUACGGGUCG [G6U A69G A70U] | -0.145
ACUCCGUUGGCGUAAUGGUAACGCGUCUCCCUCCUAAGGAGACGAUUGCGGGUUCGAGUCCCGUAUGGAGCG [G1A U2C A43C C46U C66U A70G] | -0.0459
GUUCCAUUGGCGUAAUGGUAACGCGUUUCCCUCCUAAGGAGACGAUUGCGGGUUCGAGUCCCGUAAGGAGUG [G6A C27U A43C C46U C66A A70G C71U] | -0.296
GGUCCAUUGGCGUAAUGGUAACGCGUCUCCCUCCUAAGGAGACGAUUGCGGGUUCGAGUCCCGUAAGGGUCG [U2G G6A A43C C46U C66A A69G A70U] | -0.0569
AUUCCUUUGGCGUAAUGGUAACGCGUUUCCCUCCUAAGGAGAAGACUGCGGGUUCGAGUCCCGUACGGAUUG [G1A G6U C27U A70U C71U] | -0.335
ACUCCGUUGGCGUAAUGGUAACGCGUUUCCCUCCUAAGGAGAAGAUUGCGGGUUCGAGUCCCGUAUGGAUUG [G1A U2C C27U C46U C66U A70U C71U] | -0.147
AGUCCGUUGGCGUAAUGGUAACGCGUCUCCCUCCUAAGGAGAAGAUUGCGGGUUCGAGUCCCGUAUGGGUCG [G1A U2G C46U C66U A69G A70U] | -0.128

Variant | yeast fitness (ln)
GCUCCAUUGGCGUAAUGGUAACGCGUCUCCCUCCUAAGGAGAAGAUUGCGGGUUCGAGUCCCGUAAGGGGUG [U2C G6A C46U C66A A69G A70G C71U] | -0.258
AGUCCUUUGGCGUAAUGGUAACGCGUUUCCCUCCUAAGGAGACGACUGCGGGUUCGAGUCCCGUACGGAUUG [G1A U2G G6U C27U A43C A70U C71U] | -0.415
GGUCCGUUGGCGUAAUGGUAACGCGUUUCCCUCCUAAGGAGACGAUUGCGGGUUCGAGUCCCGUAAGGAAUG [U2G C27U A43C C46U C66A C71U] | -0.182
GGUCCAUUGGCGUAAUGGUAACGCGUUUCCCUCCUAAGGAGAAGACUGCGGGUUCGAGUCCCGUAUGGGUUG [U2G G6A C27U C66U A69G A70U C71U] | -0.4
ACUCCGUUGGCGUAAUGGUAACGCGUUUCCCUCCUAAGGAGAAGACUGCGGGUUCGAGUCCCGUACGGGUCG [G1A U2C C27U A69G A70U] | -0.0698
ACUCCUUUGGCGUAAUGGUAACGCGUUUCCCUCCUAAGGAGACGAUUGCGGGUUCGAGUCCCGUAUGGAUCG [G1A U2C G6U C27U A43C C46U C66U A70U] | -0.243
GCUCCUUUGGCGUAAUGGUAACGCGUUUCCCUCCUAAGGAGAAGACUGCGGGUUCGAGUCCCGUAUGGAACG [U2C G6U C27U C66U] | -0.0859
AGUCCGUUGGCGUAAUGGUAACGCGUUUCCCUCCUAAGGAGAAGAUUGCGGGUUCGAGUCCCGUAUGGGAUG [G1A U2G C27U C46U C66U A69G C71U] | -0.307
GUUCCGUUGGCGUAAUGGUAACGCGUCUCCCUCCUAAGGAGACGAUUGCGGGUUCGAGUCCCGUAUGGGGUG [A43C C46U C66U A69G A70G C71U] | -0.158
GUUCCUUUGGCGUAAUGGUAACGCGUCUCCCUCCUAAGGAGACGACUGCGGGUUCGAGUCCCGUAUGGAUCG [G6U A43C C66U A70U] | -0.301
GUUCCUUUGGCGUAAUGGUAACGCGUCUCCCUCCUAAGGAGACGACUGCGGGUUCGAGUCCCGUACGGGGCG [G6U A43C A69G A70G] | -0.371
GUUCCUUUGGCGUAAUGGUAACGCGUCUCCCUCCUAAGGAGACGAUUGCGGGUUCGAGUCCCGUAAGGAUCG [G6U A43C C46U C66A A70U] | -0.113
GGUCCUUUGGCGUAAUGGUAACGCGUUUCCCUCCUAAGGAGACGAUUGCGGGUUCGAGUCCCGUACGGAUCG [U2G G6U C27U A43C C46U A70U] | -0.156
ACUCCUUUGGCGUAAUGGUAACGCGUUUCCCUCCUAAGGAGAAGAUUGCGGGUUCGAGUCCCGUAUGGAUUG [G1A U2C G6U C27U C46U C66U A70U C71U] | -0.284
AGUCCAUUGGCGUAAUGGUAACGCGUCUCCCUCCUAAGGAGACGAUUGCGGGUUCGAGUCCCGUACGGAACG [G1A U2G G6A A43C C46U] | -0.111
GGUCCUUUGGCGUAAUGGUAACGCGUUUCCCUCCUAAGGAGAAGACUGCGGGUUCGAGUCCCGUAAGGAUCG [U2G G6U C27U C66A A70U] | -0.0251
GGUCCGUUGGCGUAAUGGUAACGCGUUUCCCUCCUAAGGAGAAGAUUGCGGGUUCGAGUCCCGUAAGGAGUG [U2G C27U C46U C66A A70G C71U] | -0.228
GCUCCGUUGGCGUAAUGGUAACGCGUUUCCCUCCUAAGGAGAAGAUUGCGGGUUCGAGUCCCGUAAGGGUUG [U2C C27U C46U C66A A69G A70U C71U] | -0.387
